Test results published in ChEMBL document CHEMBL1687867, “Thiazolidione derivatives as novel antibiofilm agents: design, synthesis, biological evaluation, and structure-activity relationships” (2011).
In brackets after ≈: the same amount, converted by molar mass.

Columns and labels:
[1] = test system: Staphylococcus epidermidis; experiment: Antibacterial activity against Staphylococcus epidermidis ATCC 35984 by broth microdilution method; format: functional; conditions: RP62A
Summary of the method: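 MIC determined by CLSI broth microdilution […].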

[2] = test system: Staphylococcus epidermidis; experiment: Antibacterial activity against Staphylococcus epidermidis ATCC 35984 assessed as inhibition of biofilm production after 6 hrs; format: functional, RP62A; conditions: in the assay text read “after 18 hrs” for “after 6 hrs”
Summary of the method: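 Young S. epidermidis biofilm grown 6 h at 37 °C in TSB with glucose in microtiter wells, washed four times with PBS, then exposed to fresh TSB carrying serially diluted compounds for 18 h at 37 °C. After PBS washes, methanol fixation 15 min, air drying and crystal violet staining. Washed dried biofilm served as blank (subtracted), TSB-only biofilm as positive control; triplicate wells, three repeats.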

[3] = test system: Staphylococcus epidermidis; experiment: Antibacterial activity against Staphylococcus epidermidis ATCC 35984 assessed as inhibition of biofilm production after 18 hrs

| Structure (SMILES) | MIC [1] [µM] | Biofilm inhibitory concentration [2] [µM] | INH [3] [µM] |
| --- | --- | --- | --- |
| Cc1ccc(/N=C2/S/C(=C\c3ccc(-c4cccc(C(=O)O)c4)o3)C(=O)N2c2ccc(C)cc2)cc1 | 6.25 (≈ 3.09 µg/mL) | 12.5 | – |
| CCOC(=O)C1=C(c2ccccc2)N=c2s/c(=C\c3ccc(OCC(=O)O)cc3)c(=O)n2C1c1ccc(OC)cc1 (stereo not given) | 25 (≈ 14.3 µg/mL) | 50 | – |
| CCOC(=O)C1=C(c2ccccc2)N=c2s/c(=C\c3ccc(-c4cccc(C(=O)O)c4)o3)c(=O)n2C1c1ccccc1 (stereo not given) | > 200 | >200 | – |
| CCOC(=O)C1=C(c2ccccc2)N=c2s/c(=C\c3ccc(-c4cccc(C(=O)O)c4)o3)c(=O)n2C1c1ccc(OC)cc1 (stereo not given) | 6.25 (≈ 3.79 µg/mL) | 25 | – |
| CCOC(=O)C1=C(c2ccccc2)N=c2s/c(=C\c3ccc(-c4cccc(C(=O)OC)c4)o3)c(=O)n2C1c1ccccc1 (stereo not given) | > 200 | >200 | – |
| CCOC(=O)C1=C(c2ccccc2)N=c2s/c(=C\c3ccc(-c4cccc(C(=O)OC)c4)o3)c(=O)n2C1c1ccc(OC)cc1 (stereo not given) | > 200 | >200 | – |
| CCOC(=O)C1=C(c2ccccc2)N=c2s/c(=C\c3cccc(O)c3)c(=O)n2C1c1ccc(OC)cc1 (stereo not given) | > 200 | >200 | – |
| CCOC(=O)C1=C(c2ccccc2)N=c2s/c(=C\c3ccc(N(C)C)cc3)c(=O)n2C1c1ccc(OC)cc1 (stereo not given) | > 200 | >200 | – |
| CCOC(=O)C1=C(c2ccccc2)N=c2s/c(=C\c3cccc([N+](=O)[O-])c3)c(=O)n2C1c1ccc(OC)cc1 (stereo not given) | > 200 | >200 | – |
| CCOC(=O)C1=C(c2ccccc2)N=c2s/c(=C\c3ccc(O)c(OC)c3)c(=O)n2C1c1ccc(OC)cc1 (stereo not given) | > 200 | >200 | – |
| CCOC(=O)C1=C(c2ccccc2)N=c2s/c(=C\c3ccc(O)cc3)c(=O)n2C1c1ccc(OC)cc1 (stereo not given) | > 200 | >200 | – |
| CCOC(=O)C1=C(c2ccccc2)N=c2s/c(=C\c3ccc(OCC(=O)O)cc3)c(=O)n2C1c1ccc2c(c1)OCO2 (stereo not given) | 25 (≈ 14.6 µg/mL) | 50 | – |
| COc1ccc(C/N=C2/S/C(=C\c3ccc(OCC(=O)O)cc3)C(=O)N2Cc2ccc(OC)cc2)cc1 | 12.5 (≈ 6.48 µg/mL) | 25 | – |
| COc1ccc(C/N=C2/S/C(=C\c3ccc(-c4cccc(C(=O)O)c4)o3)C(=O)N2Cc2ccc(OC)cc2)cc1 | 50 (≈ 27.7 µg/mL) | – | – |
| COc1ccc(/N=C2/S/C(=C\c3ccc(-c4cccc(C(=O)O)c4)o3)C(=O)N2c2ccc(OC)cc2)cc1 | 6.25 (≈ 3.29 µg/mL) | – | 6.25 |
| Cc1ccccc1/N=C1/S/C(=C\c2ccc(-c3cccc(C(=O)O)c3)o2)C(=O)N1c1ccccc1C | 12.5 (≈ 6.18 µg/mL) | 25 | – |
| Cc1ccccc1/N=C1/S/C(=C\c2ccc(-c3ccc(C(=O)O)cc3)o2)C(=O)N1c1ccccc1C | 3.12 (≈ 1.55 µg/mL) | – | 6.25 |
| CCOC(=O)C1=C(c2ccccc2)N=c2s/c(=C\c3ccc(-c4cccc(C(=O)O)c4)o3)c(=O)n2C1c1ccc2c(c1)OCO2 (stereo not given) | 6.25 (≈ 3.88 µg/mL) | 25 | – |
